The inhibition is the share of the control response that was lost under treatment.

Activity calls are given as the source filed them.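 The calls were made as follows: active = inhibition of the malaria parasite aminopeptidase at 45% or more; inactive = inhibition below 45%.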

Chain of Aminopeptidase N (Plasmodium falciparum (isolate 3D7)) (O96935 whole entry, looked up): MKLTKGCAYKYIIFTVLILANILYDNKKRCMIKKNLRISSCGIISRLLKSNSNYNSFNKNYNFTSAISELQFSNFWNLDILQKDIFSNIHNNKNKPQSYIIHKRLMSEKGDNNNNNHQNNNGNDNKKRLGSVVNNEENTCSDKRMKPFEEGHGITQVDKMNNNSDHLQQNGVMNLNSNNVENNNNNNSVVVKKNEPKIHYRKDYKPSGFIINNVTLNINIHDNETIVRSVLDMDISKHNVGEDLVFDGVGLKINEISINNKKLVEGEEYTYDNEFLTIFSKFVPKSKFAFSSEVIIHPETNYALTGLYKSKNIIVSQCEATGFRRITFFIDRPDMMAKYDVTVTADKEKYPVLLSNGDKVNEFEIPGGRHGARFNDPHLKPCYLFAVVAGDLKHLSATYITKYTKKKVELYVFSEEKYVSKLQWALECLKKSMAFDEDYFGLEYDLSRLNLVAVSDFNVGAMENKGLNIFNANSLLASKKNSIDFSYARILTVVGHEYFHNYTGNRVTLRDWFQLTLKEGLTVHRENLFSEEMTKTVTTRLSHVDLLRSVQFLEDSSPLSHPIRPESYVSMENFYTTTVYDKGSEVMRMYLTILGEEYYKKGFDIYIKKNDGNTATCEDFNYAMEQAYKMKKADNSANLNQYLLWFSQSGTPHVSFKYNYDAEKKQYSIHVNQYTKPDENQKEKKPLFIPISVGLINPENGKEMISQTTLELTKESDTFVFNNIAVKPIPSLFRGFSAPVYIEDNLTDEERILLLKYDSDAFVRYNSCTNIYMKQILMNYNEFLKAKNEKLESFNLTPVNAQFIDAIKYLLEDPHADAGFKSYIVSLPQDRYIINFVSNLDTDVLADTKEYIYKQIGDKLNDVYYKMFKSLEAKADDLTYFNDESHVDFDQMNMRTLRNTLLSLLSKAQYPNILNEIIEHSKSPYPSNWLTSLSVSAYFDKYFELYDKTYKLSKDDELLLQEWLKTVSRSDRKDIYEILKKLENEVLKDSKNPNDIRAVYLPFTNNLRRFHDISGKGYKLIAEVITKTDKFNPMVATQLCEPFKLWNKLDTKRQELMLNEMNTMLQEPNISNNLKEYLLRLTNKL

The target of the assay is Aminopeptidase N (Plasmodium falciparum (isolate 3D7)) (UniProt O96935). Description: P. falciparum M1 aminopeptidase enzyme inhibition – biochemical, fluorescence, recombinant enzyme, assay provider, late-stage follow-up (AID 492978). The note with it: recombinant PfM1AAP, H-Leu-NHMec fluorescence; at 5 µM; hits give high values. A digest of the protocol:
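Test system – recombinant P. falciparum M1 aminopeptidase · Input – enzyme at 1 µg/mL · Medium – 25 mM Tris-HCl buffer, pH 7.5 · Read-out basis – % inhibition relative to uninhibited enzyme · Schedule – 10 min enzyme–compound preincubation, then 30 min kinetic read · Control set – no-inhibitor enzyme wells and no-enzyme background wells · Technique – kinetic fluorescence, excitation 370 nm, emission 460 nm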
`O=C1N=c2ccccc2=C1c1sc(=S)n(NC(=O)c2ccccc2)c1O`: the inhibition is 13% (inactive). Take `O=C(NCc1cccc(F)c1)C1CCN(S(=O)(=O)Cc2ccccc2)CC1`: the inhibition is 69%.

For the compound `CC(=O)N1N=C(c2c(O)n(C)c(=O)n(C)c2=O)CC1c1ccccc1` (stereo not drawn), the inhibition was 7% (inactive). Under `COc1ccc(C2CC(c3c(-c4ccccc4)c4cc(Cl)ccc4[nH]c3=O)=NN2C(=O)CCC(=O)O)cc1` (stereo not drawn) stands 0% (inactive); under `O=C(O)CCC(=O)N1N=C(c2c(-c3ccccc3)c3cc(Cl)ccc3[nH]c2=O)CC1c1ccco1` (stereo not drawn), 13% (inactive); under `O=C1/C(=C/c2cccs2)SC(=S)N1NS(=O)(=O)c1ccccc1`, 20% (inactive). For `O=C(NCCC1=CCCCC1)C1CCN(S(=O)(=O)c2ccc(Br)s2)CC1` the value was 45%; for `O=C(O)CCC(=O)N1N=C(c2c(-c3ccccc3)c3cc(Cl)ccc3[nH]c2=O)CC1c1cccs1` (stereo not drawn), 13% (inactive). As for `O=C(Nn1c(C2CCC2)nc2ccccc2c1=O)c1cccs1`, the inhibition is 8% (inactive).

In the case of `COc1ccc(OC)c(/C=C2\SC(=S)N(C(C(=O)O)c3ccccc3)C2=O)c1` (stereo not drawn), the inhibition was 16% (inactive). Under `O=C1N=c2ccccc2=C1c1sc(=S)n(NC(=O)c2cccc(O)c2)c1O` stands 48%; under `COc1ccccc1-c1nc2ccccc2c(=O)n1NC(=O)c1cccs1`, 38% (inactive); under `O=C(NCc1ccco1)C1CCCN(S(=O)(=O)c2cccc3nonc23)C1` (stereo not drawn), 17% (inactive).

The values are drawn from PubChem BioAssay AID492978 (The Scripps Research Institute Molecular Screening Center, 2010).
